Test results published in ChEMBL document CHEMBL1687776, “Origin and molecular evolution of the determinant of methicillin resistance in staphylococci” (2010).
In brackets after ≈: the same amount, converted by molar mass.

What was measured:
Staphylococcus vitulinus [1] = assay: Antibacterial activity against mecA-negative Staphylococcus vitulinus SVMN02 by agar dilution method; type: functional; conditions: Mammaliicoccus vitulinus
Method in brief: (§1)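 MIC by agar dilution on Mueller-Hinton agar per CLSI guidance; resistance judged against CLSI breakpoints. Strains were animal or food isolates (type strains for S. sciuri subspecies), typed by hsp60 and/or sodA sequencing; mecA homologue carriage checked by PCR with degenerate primers. Agents tested: oxacillin, ampicillin, ceftizoxime, ceftriaxone, cefoxitin.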

Mammaliicoccus lentus = assay: Antibacterial activity against mecA-negative Staphylococcus lentus ATCC 29070T by agar dilution method; type: functional
Method in brief: (§2)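 MIC by agar dilution on Mueller-Hinton agar following CLSI guidelines. Resistance was assigned using CLSI breakpoints. Agents tested were oxacillin, ampicillin, ceftizoxime, ceftriaxone and cefoxitin. Strains were from animal or food sources and identified by hsp60 and/or sodA sequencing. mecA absence was assessed by PCR with degenerate primers for mecA and its homologues.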

[2] = tested on: Staphylococcus fleurettii; assay: Antibacterial activity against mecA-negative Staphylococcus fleurettii SFMN01 by agar dilution method; type: functional; conditions: Mammaliicoccus fleurettii; method in brief: as §2
[3] = Antibacterial activity against mecA-positive Staphylococcus sciuri subsp. carnaticus ATCC 700058T by agar dilution method; conditions: Mammaliicoccus sciuri
Staphylococcus vitulinus [4] = assay: Antibacterial activity against mecA-negative Staphylococcus vitulinus SVMN01 (ATCC 51145T) by agar dilution method; type: functional; conditions: Mammaliicoccus vitulinus; method in brief: as §2
[5] = tested on: Staphylococcus fleurettii; assay: Antibacterial activity against methicillin-resistant mecA-positive Staphylococcus fleurettii SFMP04 by agar dilution method; type: functional; conditions: Mammaliicoccus fleurettii; method in brief: as §1
Staphylococcus vitulinus [6] = assay: Antibacterial activity against methicillin-resistant mecA-positive Staphylococcus vitulinus SVMP06 by agar dilution method; type: functional; conditions: Mammaliicoccus vitulinus; method in brief: as §1
Staphylococcus vitulinus [7] = assay: Antibacterial activity against mecA-negative Staphylococcus vitulinus SVMN08 by agar dilution method; type: functional; conditions: Mammaliicoccus vitulinus; method in brief: as §2
Staphylococcus vitulinus [8] = assay: Antibacterial activity against mecA-negative Staphylococcus vitulinus SVMN09 by agar dilution method; type: functional; conditions: Mammaliicoccus vitulinus; method in brief: as §1
Staphylococcus vitulinus [9] = assay: Antibacterial activity against methicillin-resistant mecA-positive Staphylococcus vitulinus SVMP04 by agar dilution method; type: functional; conditions: Mammaliicoccus vitulinus; method in brief: as §1
Staphylococcus vitulinus [10] = assay: Antibacterial activity against mecA-negative Staphylococcus vitulinus SVMN10 by agar dilution method; type: functional; conditions: Mammaliicoccus vitulinus; method in brief: as §2
Staphylococcus vitulinus [11] = assay: Antibacterial activity against mecA-negative Staphylococcus vitulinus SVMN05 by agar dilution method; type: functional; conditions: Mammaliicoccus vitulinus; method in brief: as §1
[12] = tested on: Staphylococcus fleurettii; assay: Antibacterial activity against methicillin-resistant mecA-positive Staphylococcus fleurettii SFMP02 by agar dilution method; type: functional; conditions: Mammaliicoccus fleurettii; method in brief: as §1
[13] = tested on: Staphylococcus fleurettii; assay: Antibacterial activity against methicillin-resistant mecA-positive Staphylococcus fleurettii SFMP07 by agar dilution method; type: functional; conditions: Mammaliicoccus fleurettii; method in brief: as §1
Staphylococcus vitulinus [14] = assay: Antibacterial activity against methicillin-resistant mecA-positive Staphylococcus vitulinus SVMP01 by agar dilution method; type: functional; conditions: Mammaliicoccus vitulinus; method in brief: as §1
[15] = tested on: Staphylococcus fleurettii; assay: Antibacterial activity against methicillin-resistant mecA-positive Staphylococcus fleurettii SFMP08 by agar dilution method; type: functional; conditions: Mammaliicoccus fleurettii; method in brief: as §1
[16] = tested on: Staphylococcus fleurettii; assay: Antibacterial activity against methicillin-resistant mecA-positive Staphylococcus fleurettii SFMP06 by agar dilution method; type: functional; conditions: Mammaliicoccus fleurettii; method in brief: as §1
Staphylococcus vitulinus [17] = assay: Antibacterial activity against mecA-negative Staphylococcus vitulinus SVMN13 by agar dilution method; type: functional; conditions: Mammaliicoccus vitulinus; method in brief: as §2
Staphylococcus vitulinus [18] = assay: Antibacterial activity against mecA-negative Staphylococcus vitulinus SVMN12 by agar dilution method; type: functional; conditions: Mammaliicoccus vitulinus; method in brief: as §1
[19] = tested on: Staphylococcus fleurettii; assay: Antibacterial activity against methicillin-resistant mecA-positive Staphylococcus fleurettii SFMP05 by agar dilution method; type: functional; conditions: Mammaliicoccus fleurettii; method in brief: as §1
Staphylococcus vitulinus [20] = assay: Antibacterial activity against methicillin-resistant mecA-positive Staphylococcus vitulinus SVMP03 by agar dilution method; type: functional; conditions: Mammaliicoccus vitulinus; method in brief: as §1
Staphylococcus vitulinus [21] = assay: Antibacterial activity against mecA-negative Staphylococcus vitulinus SVMN11 by agar dilution method; type: functional; conditions: Mammaliicoccus vitulinus; method in brief: as §1
Staphylococcus vitulinus [22] = assay: Antibacterial activity against methicillin-resistant mecA-positive Staphylococcus vitulinus SVMP05 by agar dilution method; type: functional; conditions: Mammaliicoccus vitulinus; method in brief: as §1
[23] = tested on: Staphylococcus fleurettii; assay: Antibacterial activity against mecA-negative Staphylococcus fleurettii SFMN02 by agar dilution method; type: functional; conditions: Mammaliicoccus fleurettii; method in brief: as §2
[24] = Antibacterial activity against methicillin-resistant mecA-positive Staphylococcus sciuri subsp. sciuri ATCC 29062T by agar dilution method; type: functional; conditions: Mammaliicoccus sciuri; method in brief: as §1
[25] = tested on: Staphylococcus fleurettii; assay: Antibacterial activity against methicillin-resistant mecA-positive Staphylococcus fleurettii SFMP03 by agar dilution method; type: functional; conditions: Mammaliicoccus fleurettii; method in brief: as §1
Staphylococcus vitulinus [26] = assay: Antibacterial activity against mecA-negative Staphylococcus vitulinus SVMN06 by agar dilution method; type: functional; conditions: Mammaliicoccus vitulinus; method in brief: as §1
[27] = Antibacterial activity against methicillin-resistant mecA-positive Staphylococcus sciuri subsp. rodentium ATCC 700061T by agar dilution method; type: functional; conditions: Mammaliicoccus sciuri; method in brief: as §1
Staphylococcus vitulinus [28] = assay: Antibacterial activity against mecA-negative Staphylococcus vitulinus SVMN14 by agar dilution method; type: functional; conditions: Mammaliicoccus vitulinus; method in brief: as §1
[29] = tested on: Staphylococcus fleurettii; assay: Antibacterial activity against methicillin-resistant mecA-positive Staphylococcus fleurettii SFMP01(CCUG 43834T) by agar dilution method; type: functional; conditions: Mammaliicoccus fleurettii; method in brief: as §1
Staphylococcus vitulinus [30] = assay: Antibacterial activity against mecA-negative Staphylococcus vitulinus SVMN04 by agar dilution method; type: functional; conditions: Mammaliicoccus vitulinus; method in brief: as §1
Staphylococcus vitulinus [31] = assay: Antibacterial activity against mecA-negative Staphylococcus vitulinus SVMN07 by agar dilution method; type: functional; conditions: Mammaliicoccus vitulinus; method in brief: as §1
Staphylococcus vitulinus [32] = assay: Antibacterial activity against mecA-negative Staphylococcus vitulinus SVMN03 by agar dilution method; type: functional; conditions: Mammaliicoccus vitulinus; method in brief: as §2
Staphylococcus vitulinus [33] = assay: Antibacterial activity against methicillin-resistant mecA-positive Staphylococcus vitulinus SVMP02 by agar dilution method; type: functional; conditions: Mammaliicoccus vitulinus; method in brief: as §1

SMILES	MIC (Staphylococcus vitulinus [1]) [µg/mL]	MIC (Mammaliicoccus lentus) [µg/mL]	MIC [2] [µg/mL]	MIC [3] [µg/mL]	MIC (Staphylococcus vitulinus [4]) [µg/mL]	MIC [5] [µg/mL]	MIC (Staphylococcus vitulinus [6]) [µg/mL]	MIC (Staphylococcus vitulinus [7]) [µg/mL]	MIC (Staphylococcus vitulinus [8]) [µg/mL]	MIC (Staphylococcus vitulinus [9]) [µg/mL]	MIC (Staphylococcus vitulinus [10]) [µg/mL]	MIC (Staphylococcus vitulinus [11]) [µg/mL]	MIC [12] [µg/mL]	MIC [13] [µg/mL]	MIC (Staphylococcus vitulinus [14]) [µg/mL]	MIC [15] [µg/mL]	MIC [16] [µg/mL]	MIC (Staphylococcus vitulinus [17]) [µg/mL]	MIC (Staphylococcus vitulinus [18]) [µg/mL]	MIC [19] [µg/mL]	further results
CC1(C)S[C@@H]2[C@H](NC(=O)[C@H](N)c3ccccc3)C(=O)N2[C@H]1C(=O)O [AMPICILLIN]	< 0.063	< 0.063	0.125 (≈ 0.358 µM)	0.125 (≈ 0.358 µM)	0.125 (≈ 0.358 µM)	1 (≈ 2.86 µM)	< 0.063	< 0.063	< 0.063	< 0.063	< 0.063	< 0.063	1 (≈ 2.86 µM)	0.25 (≈ 0.715 µM)	< 0.063	1 (≈ 2.86 µM)	1 (≈ 2.86 µM)	< 0.063	< 0.063	0.25 (≈ 0.715 µM)	MIC (Staphylococcus vitulinus [20]): < 0.063 µg/mL; MIC (Staphylococcus vitulinus [21]): 0.125 µg/mL (≈ 0.358 µM); MIC (Staphylococcus vitulinus [22]): < 0.063 µg/mL; MIC [23]: 0.125 µg/mL (≈ 0.358 µM); MIC [24]: 0.125 µg/mL (≈ 0.358 µM); MIC [25]: 1 µg/mL (≈ 2.86 µM); MIC (Staphylococcus vitulinus [26]): < 0.063 µg/mL; MIC [27]: 0.125 µg/mL (≈ 0.358 µM); MIC (Staphylococcus vitulinus [28]): < 0.063 µg/mL; MIC [29]: 1 µg/mL (≈ 2.86 µM); MIC (Staphylococcus vitulinus [30]): < 0.063 µg/mL; MIC (Staphylococcus vitulinus [31]): < 0.063 µg/mL; MIC (Staphylococcus vitulinus [32]): < 0.063 µg/mL; MIC (Staphylococcus vitulinus [33]): < 0.063 µg/mL
CO[C@@]1(NC(=O)Cc2cccs2)C(=O)N2C(C(=O)O)=C(COC(N)=O)CS[C@@H]21 [CEFOXITIN]	1 (≈ 2.34 µM)	2 (≈ 4.68 µM)	2 (≈ 4.68 µM)	2 (≈ 4.68 µM)	2 (≈ 4.68 µM)	4 (≈ 9.36 µM)	1 (≈ 2.34 µM)	0.25 (≈ 0.585 µM)	1 (≈ 2.34 µM)	1 (≈ 2.34 µM)	0.5 (≈ 1.17 µM)	1 (≈ 2.34 µM)	1 (≈ 2.34 µM)	1 (≈ 2.34 µM)	2 (≈ 4.68 µM)	2 (≈ 4.68 µM)	2 (≈ 4.68 µM)	1 (≈ 2.34 µM)	1 (≈ 2.34 µM)	1 (≈ 2.34 µM)	MIC (Staphylococcus vitulinus [20]): 2 µg/mL (≈ 4.68 µM); MIC (Staphylococcus vitulinus [21]): 1 µg/mL (≈ 2.34 µM); MIC (Staphylococcus vitulinus [22]): 1 µg/mL (≈ 2.34 µM); MIC [23]: 2 µg/mL (≈ 4.68 µM); MIC [24]: 2 µg/mL (≈ 4.68 µM); MIC [25]: 8 µg/mL (≈ 18.7 µM); MIC (Staphylococcus vitulinus [26]): 2 µg/mL (≈ 4.68 µM); MIC [27]: 2 µg/mL (≈ 4.68 µM); MIC (Staphylococcus vitulinus [28]): 0.5 µg/mL (≈ 1.17 µM); MIC [29]: 2 µg/mL (≈ 4.68 µM); MIC (Staphylococcus vitulinus [30]): 1 µg/mL (≈ 2.34 µM); MIC (Staphylococcus vitulinus [31]): 2 µg/mL (≈ 4.68 µM); MIC (Staphylococcus vitulinus [32]): 0.5 µg/mL (≈ 1.17 µM); MIC (Staphylococcus vitulinus [33]): 1 µg/mL (≈ 2.34 µM)
